Assay results of several laboratories.
Protocols differ between the studies behind these lines. Values after ≈ are worked out from the molar mass of the structure shown.

For `CCCCC(=O)Nc1ccc(-c2ccc3ncn(CCC(C)C)c(=O)c3c2)cn1`, the IC50 was 0.55 µM (HCC827; cell growth or viability, CCK-8; 72 h).
`O=C(Nc1ccc(F)cc1)c1ccc(COC(Cn2ccnc2)c2ccc(Cl)cc2Cl)cc1` (centres unmarked) has an MIC80 of 0.25 µg/mL (≈ 0.516 µM) (Nakaseomyces glabratus; microbial growth, broth dilution).
`CCCCn1cnc2ccc(-c3ccc(NC(=O)Nc4ccc(C(F)(F)F)cc4)nc3)cc2c1=O` gave an IC50 of > 10 µM (HCC827; cell growth or viability, CCK-8; 72 h).
`Cc1n[nH]c2ccc3nc(-c4ccc(C(=O)NCCN(C)C)cc4F)c4c(c3c12)CCCCC4` has a GI50 of 4.87 µM (HCC827; cell growth or viability; 72 h).
With `COc1cc(C2=CCCc3c2ccc(OC)c3OCc2cnc([N+](=O)[O-])n2C)cc(OC)c1OC` the IC50 was > 20 µM (tubulin polymerisation, inhibitor; 20 min).
For `CCc1nc(C(N)=O)c(Nc2ccc(N3CCC(N4CCN(C)CC4)CC3)c(OC)c2)nc1NC1CCOCC1`, the GI50 was 0.283 µM (HCC827; cell growth or viability; 72 h).
`OC(Cn1cncn1)(Cn1cncn1)c1ccc(F)cc1F` has an MIC80 of 8 µg/mL (≈ 26.1 µM) (Nakaseomyces glabratus; microbial growth, broth dilution).
`CCCCn1cnc2ccc(-c3ccc(NC(=O)NC(C)(C)C)nc3)cc2c1=O` has an IC50 of 3.97 µM (HCC827; cell growth or viability, CCK-8; 72 h).
`O=C(Nc1ccccc1)c1ccc(COC(Cn2ccnc2)c2ccc(Cl)cc2Cl)cc1` (centres unmarked) has an MIC80 of 0.25 µg/mL (≈ 0.536 µM) (Nakaseomyces glabratus; microbial growth, broth dilution).
`Cc1n[nH]c2ccc3nc(-c4ccc(C(=O)NCCN(C)C)cc4)c4c(c3c12)CCCC4` has a GI50 of 4.07 µM (HCC827; cell growth or viability; 72 h).
For `CCCCC(=O)Nc1ccc(-c2ccc3ncn(CC4CC4)c(=O)c3c2)cn1`, the IC50 was 0.056 µM (HCC827; cell growth or viability, CCK-8; 72 h).
`Cc1n[nH]c2ccc3nc(-c4ccc(C(=O)NCCN(C)C)cc4F)c4c(c3c12)CCCC4` has a GI50 of 0.611 µM (HCC827; cell growth or viability; 72 h).
The IC50 of `COc1cc(C2=CCCc3c2ccc(OC)c3OC(C)c2cnc([N+](=O)[O-])n2C)cc(OC)c1OC` (centres unmarked) is reported as > 20 µM (tubulin polymerisation, inhibitor; 20 min).
`Cc1nc(Nc2ncc(C(=O)Nc3c(C)cccc3Cl)s2)cc(N2CC[C@H](O)C2)n1` gave an inhibition of 75% (Daudi; cell growth or viability, ATP luminescence; 10 µM, 72 h).
With `CCCCn1cnc2ccc(-c3ccc(NC(=O)NCCC)nc3)cc2c1=O` the IC50 was > 10 µM (HCC827; cell growth or viability, CCK-8; 72 h).
`COc1cc(C2=CCCc3c2ccc(OC)c3OCc2ccc([N+](=O)[O-])s2)cc(OC)c1OC` has an IC50 of > 20 µM (tubulin polymerisation, inhibitor; 20 min).
`O=C(Nc1cccc(Cl)c1)c1ccc(COC(Cn2ccnc2)c2ccc(Cl)cc2Cl)cc1` (centres unmarked) gave an MIC80 of 0.25 µg/mL (≈ 0.499 µM) (Nakaseomyces glabratus; microbial growth, broth dilution).
